Results: ChEMBL document CHEMBL4422663, “Suppression of Tumor Growth and Metastases by Targeted Intervention in Urokinase Activity with Cyclic Peptides” (J Med Chem, 2019)
pIC50, pKd, pKi: −log10 of the molar value. The source made the active and inactive calls. The rule behind the calls is not given here. Positions of bridges follow the written chain, without caps; N, C: chain ends. Residues, ends and D or L forms follow the SMILES beside them.

What was measured:
Plasminogen [1] = target: Plasminogen (Homo sapiens, UniProt P00747); test: Inhibition of human plasmin preincubated for 15 mins followed by chromogenic substrate addition
Plasminogen [2] = target: Plasminogen (Mus musculus, UniProt P20918); test: Inhibition of mouse plasmin preincubated for 15 mins followed by chromogenic substrate addition
CT26 [3] = test: Antimetastatic activity against mouse CT26 cells allografted in Balb/c mouse at 11.3 mg/kg, ip administered daily for 15 days by hematoxylin and eosin staining -based assay; type: functional, organism-based
Summary of the method: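 Lungs from male Balb/c given 10^6 GFP-CT-26 cells iv, with daily ip dosing on Days 1–15, were harvested on Day 16. Formalin-fixed, paraffin-embedded sections were stained with H&E for histology, with non-implanted lungs as comparison.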

[4] = target: T1, Urokinase-type plasminogen activator (Mus musculus, UniProt P06869); test: Binding affinity to mouse uPA by SPR assay
CT26 [5] = test: Antimetastatic activity against GFP-fused mouse CT26 cells allografted in Balb/c mouse assessed as reduction in relative fluorescence at 11.3 mg/kg, ip administered daily for 15 days by fluorescence-based assay; type: functional; conditions: 360 h
Summary of the method: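 Lung metastasis model: male Balb/c mice (~20 g, 6/group) given 10^6 GFP-CT-26 cells i.v. with peptide or saline, daily i.p. dosing Day 1–15, sacrificed Day 16. Resected lungs imaged for GFP with 488 nm excitation, emission 520; signal collected over 20×20 mm2 per lung; non-implanted normal group used for background subtraction.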

[6] = target: Urokinase-type plasminogen activator (Homo sapiens, UniProt P00749); test: Inhibition of human uPA preincubated for 15 mins followed by chromogenic substrate addition
[7] = target: Urokinase-type plasminogen activator (Mus musculus) (UniProt P06869); test: Potency index, ratio of Ki for LD1 to Ki for test compound for inhibition of mouse uPA preincubated for 15 mins followed by chromogenic substrate addition
[8] = target: T1, Urokinase-type plasminogen activator; test: Inhibition of mouse uPA serine protease domain preincubated for 15 mins followed by chromogenic substrate addition
CT26 [9] = test: Anti-tumor activity against […] mouse CT26 cells allografted in Balb/c mouse assessed as tumor growth inhibition at 1.13 mg/kg, ip administered daily for 15 days and measured on day 16 […]; type: functional; conditions: read-out: TGI
Summary of the method: (§1)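 CT-26 cells implanted subcutaneously in right flank of Balb/c mice; once tumors reached about 150~200 mm3, daily intraperitoneal dosing with peptide or saline for 15 days. Mice sacrificed on Day 16; tumors resected and weighed; tumor growth reduction relative to saline group.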

CT26 [10] = test: Anti-tumor activity against GFP expressing mouse CT26 cells allografted in Balb/c mouse assessed as tumor growth inhibition at 11.3 mg/kg, ip administered daily for 15 days and measured on day 16 […]; type: functional; conditions: read-out: TGI; summary of the method: as §1
[11] = target: Urokinase-type plasminogen activator (Mus musculus) (UniProt P06869); test: Inhibition of the intrinsic peri-cellular uPA in mouse CT26 cells assessed as reduction in cell invasion at 33 to 100 uM by Transwell invasion assay relative to control
CT26 [12] = test: Antimetastatic activity against GFP-fused mouse CT26 cells allografted in Balb/c mouse assessed as reduction genomic DNA of metastatic cells at 1.13 mg/kg, ip administered daily for 15 days by qPCR analysis; type: functional, organism-based
Summary of the method: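 Lung-metastasis model: male Balb/c (~20 g, 6/group) given 10^6 GFP-CT-26 cells iv, then daily ip dosing from Day 1 to 15, killed on Day 16. Total DNA (200 ng) from homogenized lungs went to SYBR Green qPCR (287 bp amplicon, 45 cycles). The standard curve used CT-26 genomic DNA spiked into normal lung DNA at 0.135–100%.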

Prothrombin = Prothrombin (Mus musculus, UniProt P19221); test: Inhibition of mouse thrombin preincubated for 15 mins followed by chromogenic substrate addition
CT26 [13] = test: Antimetastatic activity against GFP-fused mouse CT26 cells allografted in Balb/c mouse assessed as reduction in hyperplastic weights at 1.13 mg/kg, ip administered daily for 15 days by fluorescence-based assay; type: functional, organism-based
Summary of the method: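 GFP-CT-26 cells (10^6) iv into male Balb/c, daily ip treatment Days 1–15, lungs resected and weighed at sacrifice on Day 16. Hyperplastic weight is lung weight minus the mean weight of lungs from non-implanted normal mice.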

[14] = target: T1, Urokinase-type plasminogen activator; test: Inhibition of uPA in presence of 75% mouse […] measured at 24 hrs
Summary of the method: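 Peptide was preincubated in 75% murine plasma for 0–24 h (sampled at 0, 2, 8 and 24 h). Residual uPA-inhibitory activity was then measured and expressed as IC50.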

[15] = target: T1, Urokinase-type plasminogen activator; test: Binding affinity to mouse uPA expressed in HEK2936E cells by ITC assay
CT26 [16] = test: Antimetastatic activity against GFP-fused mouse CT26 cells allografted in Balb/c mouse assessed as reduction genomic DNA of metastatic cells at 11.3 mg/kg, ip administered daily for 15 days by qPCR analysis; type: functional; conditions: 360 h
Summary of the method: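 Male Balb/c mice (~20 g, 6/group) given 10^6 GFP-CT-26 cells i.v. in 200 µl mixed with peptide or saline, then daily i.p. peptide Day 1–15; sacrificed Day 16. Lung total DNA isolated after homogenization; 200 ng per SYBR Green qPCR, quantified against standard curve of CT-26 DNA spiked into normal lung DNA (0.135%-100%).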

Plasma kallikrein = Plasma kallikrein (Homo sapiens, UniProt P03952); test: Inhibition of human plasma kallikrein preincubated for 15 mins followed by chromogenic substrate addition
CT26 [17] = test: Cytotoxicity against mouse CT26 cells at 100 uM; type: cell-based; conditions: ct26, 100 µM

T1 sequence (P06869 21-178 limits assumed): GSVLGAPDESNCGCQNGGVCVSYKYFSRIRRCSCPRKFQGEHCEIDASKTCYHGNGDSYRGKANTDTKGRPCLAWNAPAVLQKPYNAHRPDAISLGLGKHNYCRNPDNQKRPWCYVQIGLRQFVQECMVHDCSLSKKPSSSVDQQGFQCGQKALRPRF
T1 sequence (P06869 180-433 limits assumed): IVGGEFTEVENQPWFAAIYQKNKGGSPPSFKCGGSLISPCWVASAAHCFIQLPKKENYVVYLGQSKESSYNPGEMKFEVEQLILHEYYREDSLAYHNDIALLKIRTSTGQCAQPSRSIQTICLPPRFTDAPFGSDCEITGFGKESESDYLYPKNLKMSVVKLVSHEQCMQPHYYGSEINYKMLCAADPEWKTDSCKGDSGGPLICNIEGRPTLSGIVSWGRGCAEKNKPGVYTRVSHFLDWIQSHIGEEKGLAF
Sequence of Urokinase-type plasminogen activator (Mus musculus) (P06869 21-178 limits assumed): as the sequence (P06869 21-178 limits assumed) above
Sequence of Urokinase-type plasminogen activator (Mus musculus) (P06869 180-433 limits assumed): as the sequence (P06869 180-433 limits assumed) above
Sequence of Plasma kallikrein (P03952 20-390 limits assumed): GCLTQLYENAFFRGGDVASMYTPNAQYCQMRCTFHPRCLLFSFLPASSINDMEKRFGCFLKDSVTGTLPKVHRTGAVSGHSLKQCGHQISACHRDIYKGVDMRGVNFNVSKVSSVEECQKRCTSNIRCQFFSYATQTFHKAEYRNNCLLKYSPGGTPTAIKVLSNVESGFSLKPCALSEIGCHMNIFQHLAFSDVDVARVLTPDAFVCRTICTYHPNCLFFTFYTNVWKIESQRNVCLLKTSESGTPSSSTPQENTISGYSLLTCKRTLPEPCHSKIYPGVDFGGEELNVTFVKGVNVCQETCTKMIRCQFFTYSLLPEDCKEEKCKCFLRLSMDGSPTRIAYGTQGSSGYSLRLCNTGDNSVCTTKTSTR
Sequence of Plasma kallikrein (P03952 391-638 limits assumed): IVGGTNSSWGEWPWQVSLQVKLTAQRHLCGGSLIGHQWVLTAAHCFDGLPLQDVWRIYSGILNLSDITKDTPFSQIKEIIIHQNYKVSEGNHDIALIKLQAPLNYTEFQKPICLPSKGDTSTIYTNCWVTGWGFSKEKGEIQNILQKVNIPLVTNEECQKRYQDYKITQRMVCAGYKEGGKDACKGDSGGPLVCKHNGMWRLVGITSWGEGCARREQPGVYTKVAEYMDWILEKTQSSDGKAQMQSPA
Sequence of Plasminogen (Mus musculus, UniProt P20918) (P20918 98-581 limits assumed): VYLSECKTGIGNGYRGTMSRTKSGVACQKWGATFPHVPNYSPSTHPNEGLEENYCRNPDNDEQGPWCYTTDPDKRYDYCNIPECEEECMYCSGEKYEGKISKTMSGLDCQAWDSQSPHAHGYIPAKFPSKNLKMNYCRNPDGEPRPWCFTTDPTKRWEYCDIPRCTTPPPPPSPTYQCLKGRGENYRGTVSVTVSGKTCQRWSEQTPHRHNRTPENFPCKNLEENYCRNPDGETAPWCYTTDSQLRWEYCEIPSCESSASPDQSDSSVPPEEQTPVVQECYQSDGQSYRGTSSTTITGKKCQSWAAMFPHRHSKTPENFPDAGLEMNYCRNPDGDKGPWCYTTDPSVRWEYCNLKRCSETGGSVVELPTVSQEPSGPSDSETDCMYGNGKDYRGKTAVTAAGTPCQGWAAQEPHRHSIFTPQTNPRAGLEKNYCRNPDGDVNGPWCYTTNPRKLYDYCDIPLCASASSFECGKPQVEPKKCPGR
Sequence of Plasminogen (Mus musculus, UniProt P20918) (P20918 582-812 limits assumed): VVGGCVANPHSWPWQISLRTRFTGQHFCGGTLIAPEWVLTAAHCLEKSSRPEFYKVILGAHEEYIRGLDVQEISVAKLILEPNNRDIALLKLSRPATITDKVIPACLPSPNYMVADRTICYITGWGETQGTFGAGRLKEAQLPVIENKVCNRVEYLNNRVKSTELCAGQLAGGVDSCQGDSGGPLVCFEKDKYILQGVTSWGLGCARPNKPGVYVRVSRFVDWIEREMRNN
Sequence of Plasminogen (Homo sapiens, UniProt P00747) (P00747 97-580 limits assumed): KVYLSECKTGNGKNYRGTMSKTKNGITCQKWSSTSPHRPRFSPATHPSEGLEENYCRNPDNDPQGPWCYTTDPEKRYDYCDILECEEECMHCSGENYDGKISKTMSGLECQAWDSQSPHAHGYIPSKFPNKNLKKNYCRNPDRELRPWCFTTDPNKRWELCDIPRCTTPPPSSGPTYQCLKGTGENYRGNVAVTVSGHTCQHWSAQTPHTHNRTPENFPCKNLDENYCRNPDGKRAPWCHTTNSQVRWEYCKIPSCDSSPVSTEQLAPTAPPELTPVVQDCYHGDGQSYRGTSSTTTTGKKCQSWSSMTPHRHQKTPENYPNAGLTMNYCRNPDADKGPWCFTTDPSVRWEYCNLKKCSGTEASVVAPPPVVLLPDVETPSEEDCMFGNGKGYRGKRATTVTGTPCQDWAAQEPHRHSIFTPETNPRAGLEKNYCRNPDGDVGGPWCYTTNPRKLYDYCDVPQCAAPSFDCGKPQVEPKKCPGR
Sequence of Plasminogen (Homo sapiens, UniProt P00747) (P00747 581-810 limits assumed): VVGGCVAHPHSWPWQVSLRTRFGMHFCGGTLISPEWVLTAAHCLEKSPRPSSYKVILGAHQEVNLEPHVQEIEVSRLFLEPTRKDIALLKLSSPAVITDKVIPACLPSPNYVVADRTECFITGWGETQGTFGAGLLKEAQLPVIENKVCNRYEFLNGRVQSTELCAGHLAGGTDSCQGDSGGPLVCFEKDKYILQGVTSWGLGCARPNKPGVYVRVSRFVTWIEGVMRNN

## CC[C@H](C)[C@@H]1NC(=O)[C@H](Cc2ccc(O)cc2)NC(=O)[C@H](CCCNC(=N)N)NC(=O)[C@H](CO)NC(=O)[C@H](Cc2ccc(O)cc2)NC(=O)[C@H](C)NC(=O)[C@@H]2CCCN2C(=O)[C@@H](N)CSSC[C@@H](C(=O)O)NC(=O)CNC1=O (H-CPAYSRYIGC-OH; disulfide 1-10)
Plasminogen [1]
  pKi: < 4.60
Plasminogen [2]
  pKi: < 4.60
CT26 [3]
  Activity: Active
[4]
  pKd: 8.62
CT26 [5]
  inhibition in vivo at 11.3 mg/kg: 50%
[6]
  pKi: 6.47
[7]
  Ratio Ki: 81
[8]
  pKi: 7.82
CT26 [9]
  inhibition in vivo at 1.13 mg/kg: 36.1%
CT26 [10]
  inhibition in vivo at 11.3 mg/kg: 56.8%
[11]
  inhibition: 70 to 80%
CT26 [12]
  Activity: inactive
Prothrombin
  pKi: < 4.60
CT26 [13]
  Activity: inactive
[14]
  pIC50: 7.15
[15]
  pKd: 7.97
CT26 [16]
  inhibition in vivo at 11.3 mg/kg: 49.8%
Plasma kallikrein
  pKi: < 4.60
CT26 [17]
  Activity: Non-Toxic
